Screening results: PubChem BioAssay, several laboratories
A selection: hits, their analogues and other compounds. The true share with any hit is near 3.3%.
NRP1-CendR mod = alters CendR peptide binding to human NRP-1; FAM-RPARPAR peptide binding to NRP-1, fluorescence polarization; 0.85% of 360,000 active; AID 602438; O14786; inhibition, % at 25 µM;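 active = inhibition or corrected inhibition above about 18%, plus a signal ratio from 0.5 to 1.5, limit read from the data, passing the limit was not always enough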
HTR2A ag = activates the mouse 5-HT2A serotonin receptor. CHO-K1 mHTR2A beta-arrestin complementation, luminescence; percent of 30 µM serotonin response. activation, % at 7.6 µM. 0.66% of 360,000 active;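 active = activation above a run cutoff, the mean activation of all tested compounds plus 3 SD, cut at about 14% in these data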;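 also: 0% = plate median of compound wells and 100% = 30 µM serotonin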
PfM18AAP inh = blocks P. falciparum M18 aspartyl aminopeptidase. recombinant PfM18AAP, H-Glu-NHMec fluorogenic cleavage. inhibition, % at 7.35 µM. 1.2% of 290,000 active;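 active = inhibition above the campaign mean inhibition over all tested compounds plus 3 SD, cut at about 28% in these data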;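 also: 0% = plate median of test compound wells and 100% = 2 mM ZnCl2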
Hep lipid drop = modulators of hepatic lipid droplet formation | inhibition, % at 6.5 µM | AID 1656 | AML12 mouse hepatocytes, oleate lipid droplets, BODIPY imaging | 0.4% of 240,000 active;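 active = lipid droplet intensity inhibited by at least 50%, with more than 500 cells counted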
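Technique: fluorescence imaging, 20x objective, two fields per well / Assay system: AML12 hepatocytes (mouse) / Measure: % inhibition of lipid droplet signal / Doses: 6.5 µM single-point dosing / Incubation: overnight exposure / Reagent: 100 µM oleic acid challenge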
sPLA2-III inh = Blocks human group III sPLA2 activity | Q9NZ20 | QFRET BODIPY PC-A2 liposome hydrolysis, fluorescence | inhibition, % at 12.2 µM | 0.56% of 370,000 active | AID 743126;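 active = inhibition above mean plus 3 SD of compounds lying within the high and low control bounds, cut at about 19% in these data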;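 also: 0% = median of test compound wells and 100% = no enzyme DMSO wells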
Target sequence (Q9NZ20 whole entry, looked up): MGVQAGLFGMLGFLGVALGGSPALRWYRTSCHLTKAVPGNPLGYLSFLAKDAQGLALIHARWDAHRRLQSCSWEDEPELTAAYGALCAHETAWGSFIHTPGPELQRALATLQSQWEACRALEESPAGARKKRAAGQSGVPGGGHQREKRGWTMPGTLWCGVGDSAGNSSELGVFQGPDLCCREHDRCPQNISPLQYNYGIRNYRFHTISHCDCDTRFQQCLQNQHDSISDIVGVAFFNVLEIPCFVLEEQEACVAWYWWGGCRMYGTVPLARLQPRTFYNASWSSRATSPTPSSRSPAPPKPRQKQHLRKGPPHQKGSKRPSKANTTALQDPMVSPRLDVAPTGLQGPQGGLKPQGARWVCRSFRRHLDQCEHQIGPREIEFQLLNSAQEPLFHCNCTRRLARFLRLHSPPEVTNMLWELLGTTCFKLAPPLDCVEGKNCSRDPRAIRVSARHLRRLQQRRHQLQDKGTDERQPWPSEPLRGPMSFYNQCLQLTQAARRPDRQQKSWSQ
Arrestin-AP2 inh = human beta-arrestin and AP2 interaction inhibition. inhibition, % at 10 µM. 0.31% of 340,000 active. FITC-arrestin peptide / GST-AP2 beads, flow cytometry; AP2 beta2 appendage carries R879A mutation;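 active = inhibition above a set limit, near 3 SD of compounds lacking own fluorescence, cut at about 54% in these data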;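 also: plate controls were DMSO wells for no effect and 5 µM unlabelled arrestin peptide for full effect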
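Material – GST-tagged AP2 beta2-adaptin appendage (R879A) on 4 µm glutathione beads · Probe or stimulus – fluorescein-tagged arrestin peptide at 50 nM final · Timing – 12 min plus 1 h, RT · Detection – bead flow cytometry, FITC channel · Read-out basis – inhibition as reduced fluorescein signal on beads, percent · Medium – PBS plus Tween 20 (0.05%) and BSA (0.1%)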
Numbers without * were called inactive; · = no result given.

SMILES | NRP1-CendR mod | HTR2A ag | PfM18AAP inh | Hep lipid drop | sPLA2-III inh | Arrestin-AP2 inh
O=C(C1CC1)N1N=C(c2ccc(Cl)cc2)CC1(O)C(F)(F)F (stereo not drawn) | 27* | -3 | -12 | -12 | -13 | 8
CC(NCCCSc1ccccc1)C(O)c1ccc(O)cc1 (stereo not drawn) | 2 | -5 | · | · | -3 | ·
COCOc1ccc(C=O)cc1OCOC | 22* | -4 | · | · | 5 | -3
Oc1ccc(/C=N/Nc2ncc(Br)cn2)c(O)c1 | -3 | -3 | 52* | -3 | -3 | 15
CCOc1ccc(S(=O)(=O)Nc2ccc(C(=O)NCC(C)(C)N3CCOCC3)cc2)cc1 | 21* | -5 | · | · | -6 | -14
S=C(c1ccc(Cl)cc1)N1CCN(Cc2ccccc2)CC1 | 2 | -4 | -10 | 0 | 3 | 8
CN(Cc1ccccc1)C(=O)[C@@H]1CCCN1C(=O)[C@@H]1CCCN1C(=O)c1cccc(Cl)c1 | 22* | 6 | · | · | 1 | ·
O=C(CSc1nccc(-c2ccc(Br)cc2)n1)NCCc1ccccc1 | 28* | -5 | -2 | -12 | -5 | 11
CC(C)(C)c1ccc(C(=O)NCCC(=O)N2CCN(c3ncccn3)CC2)cc1 | 10 | 17* | -13 | -2 | 1 | -7
Nc1n[nH]c2cc(=O)n(-c3cccc(C(F)(F)F)c3)nc12 | 0 | -2 | -1 | 3 | -7 | 22
N#CCCN(C(=O)Nc1ccccc1)c1ccccc1 | 28* | -2 | 5 | 5 | -1 | -7
CCc1nc2ccc(C(=O)Nc3ccc(NC(C)=O)cc3)cn2c1N(C)C(=O)Cc1ccccc1 | 8 | 2 | · | · | 15 | ·
O=C1CCC/C=C\C[C@@H](CC(=O)N(CCO)Cc2ccccc2)C(=O)N2CCC[C@H]2CO1 | 28* | 11 | · | · | -5 | -8
COCCCNS(=O)(=O)c1ccc2c3c(cccc13)C(=O)S2 | 29* | -4 | 0 | -18 | -3 | -5
CC1OC(OCC2OC(Oc3c(-c4ccc(O)cc4)oc4cc(O)cc(O)c4c3=O)C(O)C(O)C2O)C(O)C(O)C1O (stereo not drawn) | 22* | 3 | 12 | 9 | -3 | 12
CCOc1ccc(C(=S)N2CCCC2)c(OCC)c1 | -6 | 3 | 30* | -1 | 6 | -4
C=C1CCN([C@@H](CC(C)C)C(=O)NCc2ccccc2)S(=O)(=O)c2ccccc21 | 27* | -2 | · | · | -3 | 20
CC(=O)CSc1nnc(-c2ccc(S(=O)(=O)N3CCCC3)cc2)n1C | 25* | -5 | 3 | -14 | 1 | 17
COc1ccc(CC(=O)OCc2cc3ccccc3[nH]c2=O)cc1 | 25* | 1 | -1 | · | -1 | 3
CN(C)CCNCCCNc1c2ccccc2nc2cccc([N+](=O)[O-])c12 | 31* | -7 | · | · | 16 | -6
CCCc1cnc(N2CCN(C(=O)c3ccc(F)cc3)CC2)nc1 | 7 | -4 | -4 | 2 | -2 | -11
CC1(Oc2ccccc2-c2ccno2)CCN(Cc2csc3ccccc23)C1 (stereo not drawn) | -2 | -1 | · | · | 2 | ·
COc1ccccc1NC(=S)NCCc1ccccc1 | 30* | 1 | -3 | · | 7 | 3
Cc1ccc(NC(=O)NNS(=O)(=O)c2ccc(Br)cc2)cc1 | -2 | 3 | -4 | · | -12 | 9
CCCOc1ccc(-c2nc(C#N)c(N3CCN(C)CC3)o2)cc1 | 34* | -7 | -7 | · | -5 | 0
SMILES | NRP1-CendR mod | HTR2A ag | PfM18AAP inh | Hep lipid drop | sPLA2-III inh | Arrestin-AP2 inh
Cc1sc2ccccc2[n+]1CC(=O)O | 2 | 2 | 13 | -46 | 3 | 1
CCOc1ccc(-n2c(SCC(=O)Nc3ccc(S(=O)(=O)Nc4nccs4)cc3)nnc2-c2ccc(C(C)(C)C)cc2)cc1 | · | · | · | · | -78 | ·
CC(C)NC(=O)C1(C)CCN1Cc1ccc(Cl)cc1 (stereo not drawn) | 6 | 0 | · | · | 5 | ·
CCn1c(CNC(=O)COc2ccc(C(C)C)cc2)nnc1SCC(=O)Nc1ccccc1F | 15 | 1 | 5 | -1 | -6 | 17
COc1ccc(CCNC(=O)C2CCC(C(C)(C)C)CC2)cc1OC (stereo not drawn) | 34* | 5 | 6 | -1 | 2 | -16
O=C(Nc1cccc2ccccc12)c1cn(-c2ccccc2)nc1-c1cccs1 | 0 | 17* | 0 | · | · | 28
Cc1ccc([C@H]2N[C@]3(CCCN(Cc4ccc(Br)cc4)C3=O)[C@H]3C(=O)N(C)C(=O)[C@@H]23)cc1 | -13 | 5 | · | · | 2 | ·
CCOC(=O)C1=C(C)N=c2s/c(=C3\C(=O)Nc4ccccc43)c(=O)n2C1c1ccc2c(c1)OCO2 (stereo not drawn) | -10 | 0 | -20 | 59* | 16 | 2
Cc1cc(C)c2cc(CN(CCO)C(=O)Nc3ccc(Cl)cc3)c(=O)[nH]c2c1 | · | · | 2 | -39 | -3 | ·
COc1ccc(C(=O)N2CCC(C)(C(=O)NS(=O)(=O)C3CC3)C2)cc1F (stereo not drawn) | 22* | -2 | · | · | -2 | ·
Cc1ccccc1C(=O)N=c1ccn(-c2nc3ccccc3nc2NS(=O)(=O)c2ccc(F)cc2)cc1 | 138 | 4 | 10 | 22 | 6 | -1
COc1ccc(-n2c(C)cc(C(=O)CSc3ccc(NC(C)=O)cc3)c2C)cc1 | 42* | 0 | 2 | 11 | -11 | 3
CCOc1ccc(C(=S)N2CCCC2)cc1 | -4 | 6 | -4 | 14 | 4 | -9
COc1ccc(NC(=O)CSc2nccn2-c2ccccc2)c(OC)c1 | 26* | 0 | -6 | -3 | -4 | -1
CCN(CCCNC(=O)C1CCN(S(=O)(=O)CC)CC1)c1cccc(C)c1 | -2 | 1 | 4 | · | 1 | 9
CC(C)(C)c1ccc(-c2nnc(SCC(=O)Nc3ccc(S(=O)(=O)Nc4nccs4)cc3)n2-c2ccc(Cl)cc2)cc1 | · | · | · | · | -73 | ·
COc1ccc(F)cc1-c1cc(C(=O)NCc2cccc(C(F)(F)F)c2)[nH]n1 | 18* | -8 | · | · | -4 | ·
COc1cc(-c2nnc(-c3cccnc3)o2)cc(OC)c1OC | -5 | 9 | 0 | 16 | -2 | 32
Cc1ccc(CNC(=O)c2cnc(-c3ccccn3)nc2C(F)(F)F)cc1 | 14 | 1 | -1 | -5 | 4 | 17
C[C@@H](NC(=O)c1[nH]cnc1C(=O)Nc1ccc(Cl)cc1)c1ccccc1 | 17 | 5 | · | · | 12 | 9
O=C1c2ccccc2C2Cc3nnccc3CN12 (stereo not drawn) | · | · | · | · | -6 | ·
COC(=O)[C@]12C[C@H](CC(=O)NCc3ccc(C)o3)C(=O)N(Cc3ccco3)C1=C[C@H](C(C)(C)C)O[C@@H]2C | · | · | · | · | 0 | ·
CCCCSC(=S)NC1CCS(=O)(=O)C1 (stereo not drawn) | 25* | -1 | 0 | 17 | 5 | 5
